Molecules are shown by their SMILES.

From paper PMC10925177 (bioRxiv, 2024) come the findings set out here.

The target in one assay is T1, GLP (Homo sapiens, UniProt Q9H9B1).
T1 sequence (Q9H9B1 1-1298): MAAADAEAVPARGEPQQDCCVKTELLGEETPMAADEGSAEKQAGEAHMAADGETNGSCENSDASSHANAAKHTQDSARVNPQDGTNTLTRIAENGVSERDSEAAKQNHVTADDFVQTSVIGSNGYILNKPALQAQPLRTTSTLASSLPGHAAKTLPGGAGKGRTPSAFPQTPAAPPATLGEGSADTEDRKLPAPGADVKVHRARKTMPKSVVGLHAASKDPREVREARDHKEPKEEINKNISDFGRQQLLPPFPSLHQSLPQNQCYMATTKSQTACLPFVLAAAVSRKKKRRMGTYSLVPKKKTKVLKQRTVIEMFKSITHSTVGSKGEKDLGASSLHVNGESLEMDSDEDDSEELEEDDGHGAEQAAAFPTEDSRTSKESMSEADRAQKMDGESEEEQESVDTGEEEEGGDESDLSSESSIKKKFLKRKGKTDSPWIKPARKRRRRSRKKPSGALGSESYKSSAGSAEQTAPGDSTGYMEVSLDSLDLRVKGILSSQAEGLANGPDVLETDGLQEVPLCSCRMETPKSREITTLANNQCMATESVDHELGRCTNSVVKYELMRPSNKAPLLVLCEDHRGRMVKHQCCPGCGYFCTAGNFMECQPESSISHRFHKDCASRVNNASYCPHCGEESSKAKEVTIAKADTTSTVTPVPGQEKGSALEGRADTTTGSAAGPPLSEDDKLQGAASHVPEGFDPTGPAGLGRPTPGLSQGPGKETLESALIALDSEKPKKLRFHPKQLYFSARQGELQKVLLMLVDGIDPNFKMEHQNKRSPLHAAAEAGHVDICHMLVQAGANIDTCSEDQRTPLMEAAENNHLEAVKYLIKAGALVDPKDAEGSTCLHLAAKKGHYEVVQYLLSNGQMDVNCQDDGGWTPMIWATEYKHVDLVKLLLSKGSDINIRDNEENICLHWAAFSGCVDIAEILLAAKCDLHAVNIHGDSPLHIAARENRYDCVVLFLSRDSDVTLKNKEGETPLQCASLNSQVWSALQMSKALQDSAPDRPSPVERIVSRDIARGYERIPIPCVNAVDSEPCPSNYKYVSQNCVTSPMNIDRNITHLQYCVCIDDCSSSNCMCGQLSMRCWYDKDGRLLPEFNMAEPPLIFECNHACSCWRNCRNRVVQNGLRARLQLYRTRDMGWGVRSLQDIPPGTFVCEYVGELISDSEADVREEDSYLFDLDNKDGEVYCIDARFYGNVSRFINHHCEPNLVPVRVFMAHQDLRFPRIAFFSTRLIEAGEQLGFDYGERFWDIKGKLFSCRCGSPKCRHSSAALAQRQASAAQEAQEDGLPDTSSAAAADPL
In words: Western blot of GLP protein levels in cancer cells. Type of assay: cell-based. The method in brief: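 Cells (22Rv1, K562, H1299) were treated for 24 h at the indicated concentrations; 22Rv1 time courses were run at 3 μM. Cells were lysed in RIPA with protease inhibitors, and 10–30 μg of protein was resolved by SDS-PAGE and transferred to PVDF. Blots were probed overnight at 4 °C, with vinculin/β-actin as loading controls. Band intensity was normalised to DMSO, with n = 2 independent experiments (mean ± SD).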

Assay [1] deals with T2, SET7/9 (Homo sapiens, UniProt Q8WTS6).
T2 sequence (Q8WTS6 1-366): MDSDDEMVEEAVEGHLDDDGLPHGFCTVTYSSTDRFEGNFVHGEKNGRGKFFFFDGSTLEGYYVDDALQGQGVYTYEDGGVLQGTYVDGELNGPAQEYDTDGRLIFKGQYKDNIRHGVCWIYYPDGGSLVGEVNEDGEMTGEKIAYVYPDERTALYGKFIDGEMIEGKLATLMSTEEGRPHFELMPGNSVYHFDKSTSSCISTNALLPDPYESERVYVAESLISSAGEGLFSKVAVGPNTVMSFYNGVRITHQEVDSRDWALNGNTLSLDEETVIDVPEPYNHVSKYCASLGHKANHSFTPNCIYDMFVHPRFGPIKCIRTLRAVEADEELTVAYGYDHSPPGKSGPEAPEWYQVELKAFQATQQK
The assay is described as follows: Radioactive methyltransferase assay, SET7/9. The class given is biochemical. Particulars: 10 μM compound. The method in brief: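 The selectivity screen covered 21 protein methyltransferases in radioisotope-based MT HotSpot methyltransferase assays run by a contract laboratory. Test compound was at 10 μM. Each assay was run in duplicate and reported as mean ± SD of the two replicates.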

For assay [2], the target named is T2, SET7/9. In words: Western blot of SET7/9 protein level in 22Rv1 cells. The class given is cell-based. To be noted: indicated concentration, 24 h, WB. The method in brief: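 22Rv1 cells were treated with the test compound at the indicated concentrations for 24 h. Cells were lysed in RIPA containing protease inhibitor cocktail, and protein was resolved by SDS-PAGE and transferred to PVDF. Primary antibody was applied overnight at 4 °C, with β-actin as loading control. Blots are representative of two independent experiments.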

As to `COc1cc2c(NC3CCN(CCCC(=O)NCCCCCCCCCCCC(=O)N[C@H](C(=O)N4C[C@H](O)C[C@H]4C(=O)NCc4ccc(-c5scnc5C)cc4)C(C)(C)C)CC3)nc(N3CCC(F)(F)CC3)nc2cc1OCCCN1CCCC1` [Compound 10, (2S,4R)-1-((S)-2-(12-(4-(4-((2-(4,4-difluoropiperidin-1-yl)-6-methoxy-7-(3-(pyrrolidin-1-yl)propoxy)quinazolin-4-yl)amino)piperidin-1-yl)butanamido)dodecanamido)-3,3-dimethylbutanoyl)-4-hydroxy-N-(4-(4-methylthiazol-5-yl)benzyl)pyrrolidine-2-carboxamide], the “GLP degradation, in words” value was “potently induced degradation” at GLP (22Rv1 cells, 1 μM, 24 h, WB (Figure 3A)); “degraded” on GLP (H1299 cells, 3 μM, 24 h, WB); “induced G9a and GLP degradation” at GLP (K562 cells, 3 μM, 24 h, WB). Further, at GLP (22Rv1 cells, 3 μM), the “duration of GLP degradation effect” value is “up to 48 h”. For the same molecule, on GLP (22Rv1 cells, 3 μM), the “time at which GLP degradation was first observed” value is 4 h. Further, the “time to complete GLP degradation” value at GLP (22Rv1 cells, 3 μM) is “around 24 h”. At GLP (read-out: half-maximal degradation concentration (DC50) for GLP, 22Rv1 cells, 24 h, WB), the DC50 was 260 ± 53 nM. The “inhibition of SET7/9” value on SET7/9 [1] is reported as “moderately inhibited”. On SET7/9 [2], the SET7/9 degradation entry was “cannot induce the degradation”.
